Experimental data from different studies.
Converted amounts (≈) assume the structure as drawn.

Structure (SMILES) | tested on | test | setting | measurement | result
NCCC(=O)Nc1ccccc1/N=c1\cc(-c2ccc3c(c2)OCCO3)oc2cc(F)ccc12 | MCF7 | cell growth or viability, CCK-8 | 1 µM | inhibition | -1.71%
C#CCOC(=O)ON=C1C=CC(=C(C#N)c2ccccc2)C=C1 | Candidozyma auris | microbial killing, broth dilution | 48 h | MFC | 32 µg/mL (≈ 105 µM)
COc1cccc(C2NCCc3cc(O)c(O)cc32)c1 (centres unmarked) |  | DPPH scavenging, absorbance | 30 min, dark | IC50 | 18.2 µM
CCOC(=O)C1=C(CSC2=NCCS2)NC(=O)NC1c1ccc(F)cc1 (centres unmarked) |  | DPPH scavenging |  | IC50 | 157 µM
CCCCCCCCCCCC1NCCc2cc(O)c(O)cc21 (centres unmarked) |  | DPPH scavenging, absorbance | 30 min, dark | IC50 | 27.9 µM
O=C(C[C@@H](C(F)F)n1ccc(F)n1)N1CCC(O)(Cn2cnc3c(cnn3-c3ccc(F)cc3)c2=O)CC1 | CAPAN-1 | cell growth or viability, SRB | 20 µM, 5 days | viability | 24%
C#CCON=C1C=CC(=C(C#N)c2ccccc2)C=C1 | Candidozyma auris | microbial growth, broth dilution | 48 h | MIC | 32 µg/mL (≈ 123 µM)
Oc1ccc(C2NCCc3cc(O)c(O)cc32)cc1O (centres unmarked) |  | DPPH scavenging, absorbance | 30 min, dark | IC50 | 8.14 µM
C=CC(=O)ON=C1C=CC(=C(C#N)c2ccccc2)C=C1 | Candidozyma auris | microbial growth, broth dilution | 48 h | MIC | 16 µg/mL (≈ 57.9 µM)
COc1cc(C2NCCc3cc(O)c(O)cc32)ccc1O (centres unmarked) |  | DPPH scavenging, absorbance | 30 min, dark | IC50 | 8.15 µM
N#CC(=C1C=CC(=NOC(=O)OCc2ccccc2)C=C1)c1ccccc1 | Candidozyma auris | microbial growth, broth dilution | 48 h | MIC | 64 µg/mL (≈ 180 µM)
CCOC(=O)C1=C(CCl)NC(=O)NC1c1ccc(F)cc1 (centres unmarked) |  | DPPH scavenging |  | IC50 | 246 µM
Oc1cccc(-c2nc(N3CCOCC3)c3oc4ncccc4c3n2)c1 | MCF7 | cell growth or viability, CCK-8 | 1 µM | inhibition | 13.9%
CC(=O)ON=C1C=CC(=C(C#N)c2ccccc2)C=C1 | Candidozyma auris | microbial killing, broth dilution | 48 h | MFC | 16 µg/mL (≈ 60.5 µM)
CCOC(=O)C1=C(CCl)NC(=O)NC1c1ccc(C(C)C)cc1 (centres unmarked) |  | DPPH scavenging |  | IC50 | 243 µM
CCCCCCCCC1NCCc2cc(O)c(O)cc21 (centres unmarked) |  | DPPH scavenging, absorbance | 30 min, dark | IC50 | 65.3 µM
CCOC(=O)C1=C(CCl)NC(=O)NC1c1ccc(F)cc1F (centres unmarked) |  | DPPH scavenging |  | IC50 | 117 µM
C[C@H](N)C(=O)Nc1ccccc1/N=c1\cc(-c2ccc3c(c2)OCCO3)oc2c([N+](=O)[O-])cccc12 | MCF7 | cell growth or viability, CCK-8 | 1 µM | inhibition | 6.59%
COc1ccc(C2NCCc3cc(O)c(O)cc32)cc1O (centres unmarked) |  | DPPH scavenging, absorbance | 30 min, dark | IC50 | 18.7 µM
CCOC(=O)C1=C(CSC2=NCCS2)NC(=O)NC1c1cccc(Cl)c1 (centres unmarked) |  | DPPH scavenging |  | IC50 | 142 µM
N[C@@H](CO)C(=O)Nc1ccccc1/N=c1\cc(-c2ccc3c(c2)OCO3)oc2ccccc12 | MCF7 | cell growth or viability, CCK-8 | 1 µM | inhibition | 16.3%
CCOC(=O)C1=C(CSC2=NCCS2)NC(=O)NC1c1cccc(OC)c1 (centres unmarked) |  | DPPH scavenging |  | IC50 | 150 µM
NCC(=O)Nc1ccccc1/N=c1\cc(-c2ccc3c(c2)OCCO3)oc2ccccc12 | MCF7 | cell growth or viability, CCK-8 | 1 µM | inhibition | -1.21%
